# Bioassay records deposited in PubChem BioAssay by several laboratories.
# An excerpt weighted towards active compounds, which were near 1.7% of everything screened.
# IDE inh = inhibits human insulin-degrading enzyme in HEK cells; P14735; FAbetaB cleavage, fluorescence polarization; inhibition, % at 5.59 µM; 320,000 compounds, 0.41% hits; AID 434962;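 active = percent inhibition above the average of all tested compounds plus 3 SD, set per screening campaign, cut at about 16% in these data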;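 also: IDE supplied by intact live HEK cells; FP after avidin binding of uncleaved biotin substrate so inhibition keeps polarization high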
# CSN inh = CSN deneddylation inhibition; Q92905; inhibition, % at 12.5 µM; 360,000 compounds, 0.38% hits; Purified CSN, SCF-Nedd8-OG deneddylation, fluorescence polarization;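 active = pattern-corrected inhibition above about 35%, with an unprinted fluorescence ratio check between 0.5 and 1.5, limit read from the data, passing the limit was not always enough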
#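 Detection – fluorescence polarization · System – HEK293T-derived human Csn5 enzyme · Controls – substrate-only high control, full reaction low control · Timing – 90 min, room temperature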
# Rpn11 inh = blocks the human proteasome subunit Rpn11; O00487; human 26S proteasome, Ub4-pepOG fluorescence polarization; 20S core pre-blocked with epoxomicin; inhibition, % at 20 µM; 360,000 compounds, 0.59% hits;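 active = inhibition at 20 µM, scaled to each plate's controls, above about 33%, limit read from the data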
# IDE cell activ = boosts human insulin-degrading enzyme activity in HEK cells; P14735; FAbeta-B cleavage, fluorescence polarization; 0% vehicle, 100% cell-free pure enzyme wells; activation, % at 5.96 µM; 340,000 compounds, 0.073% hits;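 active = activation above the mean of all tested compounds plus 3 SD, set per screening campaign, cut at about 17% in these data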
# TPT1 inhibitor = blocks Candida albicans tRNA 2'-phosphotransferase; recombinant caTPT1, FP RNA substrate dephosphorylation; inhibition, % at 5 µM; 300,000 compounds, 0.81% hits;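 active = inhibition above the mean of all tested compounds plus 3 SD, set per screening campaign, cut at about 24% in these data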
# HNF4A DNA FP = change in binding of human HNF4 alpha to DNA. HNF4a-FITC DNA binding, fluorescence polarization, 1 h. activity change, % at 10 µM. 360,000 compounds, 0.3% hits. AID 1224865; in the data active = activity change above about 30%, passing the limit was not always enough
# TPT1 inh confirm = TPT1 (C. albicans) inhibition, confirmation; inhibition, % at 5 µM; shares compounds with TPT1 inhibitor; 2,400 compounds, 74% hits; recombinant caTPT1, fluorescence polarization, RNase T1 coupled; AID 2149;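 active = inhibition above the primary screen limit, the mean inhibition of all tested compounds plus 3 SD, cut at about 25% in these data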
# RNase T1 counter = RNase T1 inhibition in TPT1 counter-screen; shares compounds with TPT1 inhibitor; RNase T1 cleavage, fluorescence polarization, 1536-well; inhibition, % at 5 µM; 2,400 compounds, 83% hits; AID 2153;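 active = inhibition above the solvent-only control well mean plus 3 SD, limit set per screening run, cut at about 23% in these data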;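 also: inhibitors block cleavage so intact labeled substrate keeps polarization high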
# A number is an active result; 0 = inactive; - = no result given.
SMILES,IDE inh,CSN inh,Rpn11 inh,IDE cell activ,TPT1 inhibitor,HNF4A DNA FP,TPT1 inh confirm,RNase T1 counter
Cc1cccc(CN2CCN(C3CN(Cc4cn(Cc5ccccc5C(F)(F)F)nn4)S(=O)(=O)C3)CC2)c1 (stereo not given),-,0,0,-,-,0,-,-
COc1cc(F)ccc1-c1csc(C(O)c2ccc(F)cc2)n1 (stereo not given),-,0,0,-,-,0,-,-
O=C(Nc1cccc(-c2nc3ncccc3o2)c1)c1cc2ccccc2o1,0,0,0,0,0,0,-,-
CCOc1ccc(/C=C/C(=O)c2c(O)cc(C)oc2=O)cc1,0,0,0,0,45.3,0,0,0
CN1N=C(C(=O)N=c2sc3ccccc3n2C)CCC1=O,-,0,0,0,-,0,-,-
Cc1ccc(S(=O)(=O)N2[C@H](CC(=O)c3ccc(Cl)c(Cl)c3)OC[C@@H]2C(C)C)cc1,-,0,-,-,-,0,-,-
CCCn1c(=N)n(CC(=O)c2ccc([N+](=O)[O-])cc2)c2ccccc21,0,0,0,0,0,0,-,-
O=C(CC(C(=O)O)c1ccccc1)Nc1cccc2ccccc12 (stereo not given),0,0,0,0,30.0,0,0,0
CC(C(=O)c1ccc(Br)cc1)[n+]1cccc2ccccc21 (stereo not given),0,0,-,0,37,0,0,26
CCCNC(=O)Nc1ccc2c(c1)OC[C@H](C)N(C(=O)C1CCCCC1)C[C@@H](C)[C@H](OC)CN(C)C2=O,-,0,-,-,-,0,-,-
O=S(=O)(c1ccc(NC(=S)N/N=C/c2c3ccccc3cc3ccccc23)cc1)N1CCOCC1,0,0,0,0,73,0,99,104
CN(C)/C=C1\Oc2ccc3ccccc3c2C1=O,0,0,0,0,0,0,-,-
O=[N+]([O-])c1ccc(Cl)c(C[n+]2cccc3ccccc32)c1,0,0,0,0,59,0,0,0
CC(C)n1c(O)c(N=NC(=O)CNC(=O)Cc2ccc(Cl)cc2)c2ccccc21,0,0,0,0,0,0,-,-
Cc1ccc(C(=O)Nc2ccc(F)c(S(=O)(=O)N3CCOCC3)c2)s1,0,0,0,0,-,0,-,-
COc1ccc(-n2c(NC(=O)c3ccco3)c(C#N)c3nc4ccccc4nc32)cc1,0,38,0,0,36,0,45,55
CC1C(=O)N(Cc2cn(CCC3OCCO3)nn2)CCS(=O)(=O)N1Cc1ccc(-c2ccc(Cl)c(Cl)c2)cc1 (stereo not given),-,0,0,-,-,0,-,-
CSc1nc(-c2ccc(N(C)C)cc2)c(C#N)c(=O)n1C,0,0,0,0,31,0,41,52
O=C1/C(=C/N(C(=O)c2ccco2)c2ccc(Cl)cc2)Sc2ccccc21,0,0,0,0,69,0,70,82
O=C(O)c1ccccc1-c1ccc(/C=c2\sc3nc4cc(Br)cnc4n3c2=O)o1,0,186,-,0,84,0,131,122
CN1CCCc2cc3c(C(F)(F)F)cc(=O)oc3nc21,0,0,0,0,0,0,-,-
CC(=O)c1cccc(NC(=O)c2ccc(-c3c(C)noc3C)c3ccoc23)c1,-,0,0,-,-,0,-,-
N#C/C(=C\c1ccc(-c2ccc(C(=O)O)cc2)o1)C(=O)Nc1ccc(F)cc1,0,0,0,0,33,0,48,61
Cc1cc(OC(C)C(=O)N2CCN(c3ccccc3)CC2)c2c(C)c(C)c(=O)oc2c1 (stereo not given),0,0,0,0,28.8,0,0,0
CC1=C(C(=O)N(C(C)C)C(C)C)CC(CC(=O)NCc2ccco2)C(=O)N1CCC1=CCCCC1 (stereo not given),-,0,0,-,-,0,-,-
SMILES,IDE inh,CSN inh,Rpn11 inh,IDE cell activ,TPT1 inhibitor,HNF4A DNA FP,TPT1 inh confirm,RNase T1 counter
C(=NN=C1c2ccccc2-c2ccccc21)c1ccc2c(c1)OCO2,-,0,0,0,-,0,-,-
Nc1ccc(CCCC(=O)NCc2cccnc2)cc1,-,0,0,-,-,0,-,-
Cc1ccc2c(CSc3nc4ccccc4c(=O)n3CCCO)cc(=O)oc2c1C,0,0,0,0,32,0,0,0
N#Cc1c(NC(=O)CSc2nnc(-c3ccncc3)n2CC2CCCO2)sc2c1CCCC2 (stereo not given),0,0,0,0,115,0,0,0
N#C/C(=C/c1ccc(C(=O)O)cc1)C(=O)NCc1ccccc1,0,0,0,0,0,0,-,-
O=S(=O)(c1ccc(NC(=S)N/N=C/c2ccc(Oc3ccccc3)cc2)cc1)N1CCOCC1,0,0,0,0,0,0,-,-
CCN1CCc2c(sc(NC(=O)CN3C(=O)c4ccccc4C3=O)c2C(N)=O)C1,0,0,0,0,0,0,-,-
Cc1cccc(NC(=O)c2sc3nc4c(c(-c5cccs5)c3c2N)CN(C)CC4)c1,0,0,0,0,38,0,28,35
CC(C)OC(=O)c1cc(C(=O)c2cc(F)ccc2O)coc1=N,0,0,0,0,0,0,-,-
COc1cc(C2C3CN(C)CC=C3C(C#N)=C(N)C2(C#N)C#N)ccc1OC(C)C (stereo not given),0,0,0,0,0,0,-,-
CC1(C)CC(=O)C=C(NNC(=O)c2ccccc2O)C1,0,0,0,0,39,0,46,57
Cc1cc(=O)oc2c3c4c(cc12)OCCN4CCC3,0,0,0,0,30.0,0,0,22.0
C=CCn1c(=O)c(C(=O)Nc2ccccc2C(=O)OCC)c(O)c2ccccc21,0,0,0,0,0,0,-,-
CCC(C)N1CCNCC1 (stereo not given),0,0,0,0,33,0,0,0
Cc1cccc2cc3c(N)c(C#N)sc3nc12,0,0,0,0,0,0,-,-
O=c1[nH]c(Nc2ccccc2Cl)cc2ccccc12,0,0,0,0,0,0,-,-
CCc1nnc(NS(=O)(=O)c2ccc(Nc3ccc([N+](=O)[O-])c4nonc34)cc2)s1,0,0,0,0,27,38,33,49
COc1cc(C=c2c3ccccc3n3c2cc(-c2ccccc2)[n+]3C)cc(OC)c1OC,-,0,0,0,-,0,-,-
O=C(C[n+]1cccc2ccccc21)c1ccc([N+](=O)[O-])cc1,0,0,0,0,32,0,0,0
O=C1/C(=C/N(C(=O)c2ccco2)c2ccc(Br)cc2)Sc2ccccc21,0,0,52,0,70,0,71,85
O=S(=O)(Nc1cc(Cl)ccc1N1CCCCC1)c1cccs1,0,0,0,0,48,0,28,35
O=Cc1ccc(OCc2ccc3ccccc3c2)cc1,0,0,0,0,0,0,-,-
Cc1ccc(-c2ccc(C3C(C#N)=C(N)Oc4n[nH]c(C)c43)o2)cc1 (stereo not given),0,0,0,0,35,0,0,0
